From ChEMBL document CHEMBL3627673, “Modification of cellular DNA by synthetic aziridinomitosenes” (Bioorg Med Chem, 2015)
Activity calls are given as the source filed them. The calls are words filed in the database; no cut-off is given here.

Key:
Jurkat [1] = assay: Induction of DNA modifying activity in human Jurkat cells assessed as DNA-protein crosslink at 100 uM under hypoxic condition by K-SDS assay; assay type: cell-based
Summary of the method: (§1)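 Jurkat cells (2 x 10^5) treated 1.5 h at 37 °C in complete RPMI-1640, aerobic or in sealed 95% N2/5% CO2 chamber. Lysed in 2% SDS/Tris pH 7.5; KCl precipitation, three 65 °C wash rounds, proteinase K 55 °C 3 h. Protein-linked and free DNA quantified by SYBR Green against standard; %DPC = linked/(linked+free) x100. Mean ± SEM, three experiments (n=9).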

HepG2 = assay: Antiproliferative activity against human HepG2 cells after 48 hrs by resazurin reduction assay; assay type: functional, cell-based; settings: HepG2, 48 h
Summary of the method: (§2)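 Cells seeded at 8,000/well; adherent lines trypsinized and given 24 h at 37 °C in 5% CO2 before drug, media replaced with drug dilutions or vehicle. Drug exposure 48 h, then 0.1% resazurin added for 4-24 h. Fluorescence 530/590 nm, expressed as % of untreated, and IC50 from log(inhibitor) vs response fit. Mean ± SEM, ≥3 independent experiments, ≥3 wells each.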

Jurkat [2] = assay: Induction of DNA modifying activity in human Jurkat cells assessed as tail extent moments at 10 uM under aerobic condition by alkaline comet assay in presence of 100 uM H2O2
Summary of the method: (§3)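 Jurkat cells at 1 x 10^5/mL were exposed to drug or PBS for 1 h at 37 °C in 5% CO2 (hypoxic arm in an N2/CO2 chamber). They then received 100 µM H2O2 in PBS for 20 min at 4 °C. Cells were embedded in agarose and lysed overnight, unwound at pH >13 for 20 min, electrophoresed at 20 V for 30 min at 4 °C, and stained with SYBR Green. Tail extent moment (tail length x tail DNA) was measured from ≥50 cells over two experiments.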

HeLa = assay: Antiproliferative activity against human HeLa cells after 48 hrs by resazurin reduction assay; assay type: functional, cell-based; summary of the method: as §2
Jurkat [3] = assay: Antiproliferative activity against human Jurkat T cells after 48 hrs by resazurin reduction assay; assay type: functional, cell-based; summary of the method: as §2
T47D = assay: Antiproliferative activity against human T47D cells after 48 hrs by resazurin reduction assay; assay type: functional, cell-based; summary of the method: as §2
Jurkat [4] = assay: Induction of DNA modifying activity in human Jurkat cells assessed as increase in DNA-protein crosslink at 100 uM under aerobic condition by K-SDS assay (reference value: 4.5. +/- 1.5%); assay type: cell-based; summary of the method: as §1
Jurkat [5] = assay: Induction of DNA modifying activity in human Jurkat cells assessed as tail extent moments at 10 uM under hypoxic condition by alkaline comet assay in presence of 100 uM H2O2; summary of the method: as §3
Jurkat [6] = assay: Induction of DNA modifying activity in human Jurkat cells assessed as increase in amount of crosslink DNA at 10 uM for 1 hr under hypoxic condition by Hoechst-33342 staining based fluorescence assay
Summary of the method: (§4)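 Jurkat cells (~5-6 x 10^6) were exposed to drug or PBS for 1 h (aerobic, or in a sealed 95% N2/5% CO2 chamber) before DNA isolation. DNA (3,750 ng) was mixed with Hoechst 33342 in 0.5x TE, ex/em 360/460 nm, read before and after 5 min at 96-98 °C, 5 min ice, and 5 min room temperature. Crosslinked fraction was taken against a dye-only control and converted to crosslinks/fragment = -ln(1-X). Two isolations, each in triplicate.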

HuT78 = assay: Antiproliferative activity against human HUT78 cells after 48 hrs by resazurin reduction assay; assay type: functional, cell-based; settings: HuT78, 48 h; summary of the method: as §2
HL-60 = assay: Antiproliferative activity against human HL60 cells after 48 hrs by resazurin reduction assay; assay type: functional, cell-based; settings: HL-60, 48 h; summary of the method: as §2
Jurkat [7] = assay: Induction of DNA modifying activity in human Jurkat cells assessed as increase in amount of crosslink DNA at 10 uM for 1 hr under aerobic condition by Hoechst-33342 staining based fluorescence assay; summary of the method: as §4
Jurkat [8] = assay: Antiproliferative activity against human Jurkat T cells in hypoxic condition after 48 hrs by resazurin reduction assay; assay type: functional, cell-based
Summary of the method: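 Jurkat cells held in a chamber purged 15 min with 95% N2/5% CO2, sealed, and incubated 1 h at 37 °C. Drug was diluted in N2/CO2-sparged PBS and added, then the chamber was purged again for 15 min and kept sealed at 37 °C for the assay. Resazurin readout was 530/590 nm, with IC50 from log(inhibitor) vs response fit.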

[9] = Stability of the compound in DMEM media assessed as compound remaining at 213 uM after 0.5 hrs by HPLC analysis; assay type: physicochemical; settings: read-out: Stability
[10] = Stability of the compound in DMEM media assessed as compound remaining at 213 uM after 1 hr by HPLC analysis; assay type: physicochemical; settings: read-out: Stability
Jurkat [11] = assay: Induction of DNA modifying activity in human Jurkat cells assessed as increase in H2O2-induced DNA strand break at 10 uM under aerobic condition by alkaline comet assay in presence of H2O2; assay type: cell-based; summary of the method: as §3
[12] = Stability of the compound in DMEM media assessed as compound remaining at 213 uM after 2 hrs by HPLC analysis; assay type: physicochemical; settings: read-out: Stability
[13] = Stability of the compound in DMEM media assessed as compound remaining at 213 uM after 1.5 hrs by HPLC analysis; assay type: physicochemical; settings: read-out: Stability
[14] = Stability of the compound in DMEM media assessed as compound remaining at 250 uM after 49 hrs by HPLC analysis; assay type: physicochemical; settings: read-out: Stability
Summary of the method: (§5)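 Stock in DMSO added to DMEM with 10% FBS and pen/strep to 250 µM final, then filtered. Injected every 15 min onto a phenyl column with detection at 254 and 480 nm. Mobile phase was acetonitrile (A) and pH 7.2 Tris (B) at 1.0 mL/min, 15 min gradient from 30% A to 70% A.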

[15] = Stability of the compound in DMEM media assessed as compound remaining at 250 uM after 2 hrs by HPLC analysis; assay type: physicochemical; settings: read-out: Stability; summary of the method: as §5
[16] = Stability of the compound in methanol assessed as retention time by HPLC analysis; assay type: physicochemical
[17] = Stability of the compound in DMEM media assessed as compound remaining at 250 uM after 7 hrs by HPLC analysis; assay type: physicochemical; settings: read-out: Stability; summary of the method: as §5
[18] = Stability of the compound in DMEM media assessed as compound remaining at 250 uM after 5 hrs by HPLC analysis; assay type: physicochemical; settings: read-out: Stability; summary of the method: as §5

SMILES | Activity (Jurkat [1]) | IC50 (HepG2) | Activity (Jurkat [2]) | IC50 (HeLa) | IC50 (Jurkat [3]) | IC50 (T47D) | Activity (Jurkat [4]) | Activity (Jurkat [5]) | Activity (Jurkat [6]) | IC50 (HuT78) | IC50 (HL-60) | Activity (Jurkat [7]) | IC50 (Jurkat [8]) | Activity (Jurkat [11]) | other results
CO[C@@]12[C@H](COC(N)=O)C3=C(C(=O)C(C)=C(N)C3=O)N1C[C@@H]1N[C@@H]12 [MITOMYCIN] | inactive | 2940 nM | 96 | 1870 nM | 578 nM | 17 µM | 7.8% | 87 | Active | 66 nM | 410 nM | Active | 303 nM |  | 
CN1[C@@H]2c3c(COC(N)=O)c4c(n3C[C@@H]21)C(=O)C=CC4=O (some centres undefined) | inactive | 7870 nM | 0.49 | 6210 nM | 4160 nM | 9.29 µM | 17% | 3.6 |  | 131 nM | 2030 nM | Active | 3960 nM | Active | remaining at 0.5 h, 213 µM [9]: 50%; remaining at 1 h, 213 µM [10]: 25%; remaining at 2 h, 213 µM [12]: 8%; remaining at 1.5 h, 213 µM [13]: 14%
CC1=CC(=O)c2c(COC(N)=O)c3n(c2C1=O)C[C@H]1[C@@H]3N1C (some centres undefined) | 41.9% | 342 nM | 0.26 | 525 nM | 8 nM | 0.225 µM | 17% | 0.32 | 0.51 | 24 nM | 30 nM | 0.55 | 4 nM | Active | remaining at 49 h, 250 µM [14]: 18%; remaining at 2 h, 250 µM [15]: 89%; Retention_time [16]: 3.6 min; remaining at 7 h, 250 µM [17]: 72%; remaining at 5 h, 250 µM [18]: 78%
